Results pooled from the literature.
Compare with care: the assays were run in different laboratories.
CECR2: Chromatin remodeling regulator CECR2 (CECR2, Homo sapiens, UniProt Q9BXF3)
SLC6A2: Sodium-dependent noradrenaline transporter (SLC6A2, Homo sapiens, UniProt P23975)
CASK: Peripheral plasma membrane protein CASK (CASK, Homo sapiens, UniProt O14936)

`CNC(=O)c1cc(Oc2ccc(NC(=O)Nc3ccc(Cl)c(C(F)(F)F)c3)cc2)ccn1` has an inhibition of 99% (Fibroblast growth factor receptor 1 (FGFR1, Homo sapiens, UniProt P11362); enzyme activity, inhibitor; 10 µM).
`Cc1cnc(Nc2ccc(OCCN3CCCC3)cc2)nc1Nc1cccc(S(=O)(=O)NC(C)(C)C)c1` gave a ΔTm of 0.12 °C (CECR2; thermal stability, DSF; 10 µM).
For `CC(=O)N[C@H]1CSSC[C@@H](C(=O)N[C@H](Cc2c[nH]c3ccccc23)C(N)=O)NC(=O)[C@@H](Cc2ccccc2)NC(=O)[C@H](CCCNC(=N)N)NC1=O`, the Emax was 0% (Melanocortin receptor 4 (MC4R, Homo sapiens, UniProt P32245); cAMP, agonist; HEK293; 3 min).
`Clc1ccc(C(c2ccccc2)c2nnnn2CCCN2CCC(CCc3ccccc3)CC2)cc1` (stereo not drawn) gave an inhibition of 50.1% (SLC6A2; transporter uptake, inhibitor; HEK293; 1 µM).
With `CC(C)CCC[C@@H](C)[C@H]1CC[C@H]2[C@@H]3[C@H](O)CC4=CC(=O)CC[C@]4(C)[C@H]3CC[C@]12C` the Km was 0.505 µM (7-alpha-hydroxycholest-4-en-3-one 12-alpha-hydroxylase (Homo sapiens, UniProt Q9UNU6); enzyme activity, substrate).
`Cc1ccc(C(=O)Nc2ccc(CN3CCN(C)CC3)c(C(F)(F)F)c2)cc1C#Cc1cnc2cccnn12` has a remaining signal of 84% (CASK; cell-free assay; 23.5 nM).
The inhibition of `Clc1ccc(C(c2ccc(Cl)cc2)c2nnnn2CCCCN2CCN(Cc3ccccc3)CC2)cc1` is reported as 79% (SLC6A2; transporter uptake, inhibitor; HEK293; 1 µM).
The remaining binding of `NS(=O)(=O)c1ccc(Nc2nc(-c3ccc(F)cc3)c3ccccc3n2)cc1` is reported as 79% (CECR2; binding, competition with immobilised ligand; 1 µM).
With `Nc1ncnc2occ(-c3ccc(NC(=O)Nc4cc(C(F)(F)F)ccc4F)cc3)c12` the remaining signal was 56% (CASK; cell-free assay; 20 µM).
With `CCCOc1ccc(OC)c(F)c1C(=O)c1ccc(C(=O)N[C@@H]2CNC[C@H]2NC(=O)c2ccc3[nH]ncc3c2)cc1` the remaining activity was 4% (cAMP-dependent protein kinase catalytic subunit PRKX (PRKX, Homo sapiens, UniProt P51817); enzyme activity, inhibitor; 0.75 µM).
With `c1ccc(CCCC2CCN(CCCn3nnnc3C(c3ccccc3)c3ccccc3)CC2)cc1` the inhibition was 84.9% (SLC6A2; transporter uptake, inhibitor; HEK293; 1 µM).
With `Cc1cc2c(cc1N1C(=O)c3cccc4c(Cl)ccc(c34)C1=O)n(C)c(=O)n2C` the ΔTm was 3.5 °C (CECR2; thermal stability, DSF; 10 µM).
For `CCN1CCN(Cc2ccc(NC(=O)c3ccc(C)c(Oc4ccnc5[nH]ccc45)c3)cc2C(F)(F)F)CC1`, the inhibition was -138% (Serine/threonine-protein kinase 10 (STK10, Homo sapiens, UniProt O94804); target engagement in cells, inhibitor, chemoproteomics; A-375; 5 µM).
The remaining activity of `CC(C)(C)c1nc2c(s1)c1nc(N)ncc1c1ccc(NS(=O)(=O)c3c(F)cccc3F)c(F)c12` is reported as 89% (Mitotic checkpoint serine/threonine-protein kinase BUB1 beta (BUB1B, Homo sapiens, UniProt O60566); enzyme activity, inhibitor, radiometric; 1 µM).
`Oc1ccc(-c2nc(-c3ccncc3)c(-c3ccc(F)cc3)[nH]2)cc1` gave a ΔTm of 1.3 °C (CECR2; thermal stability, DSF; 10 µM).
